# ChEMBL document CHEMBL4014308, “Amphiphilic Tobramycin-Lysine Conjugates Sensitize Multidrug Resistant Gram-Negative Bacteria to Rifampicin and Minocycline” (J Med Chem, 2017)
# The source made the active and inactive calls. The calls are words filed in the database; no cut-off is given here.
# Experiments:
# Pseudomonas aeruginosa [1] = test: Potentiation of minocycline-induced antibacterial activity against multidrug/extremely drug-resistant/colistin-resistant Pseudomonas aeruginosa isolate 101243 assessed as fold reduction in minocycline MIC at 4 ug/ml after 18 hrs by checkerboard assay relative to control; assay type: functional
# In short: (§1)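 Checkerboard in Mueller-Hinton broth, 10 × 7 matrix, with the adjuvant held at 4 µg/mL. Inoculum from a 0.5 McFarland suspension diluted 1:50; 18 h at 37 °C. Antibiotic MIC (lowest concentration with no growth) with adjuvant is compared with the antibiotic MIC alone, giving a fold reduction.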
# Acinetobacter baumannii [2] = test: Potentiation of minocycline-induced antibacterial activity against multidrug-resistant Acinetobacter baumannii 110193 at 4 ug/ml after 18 hrs by checkerboard assay; assay type: functional
# In short: (§2)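 Checkerboard in Mueller-Hinton broth: antibiotic serially diluted along one axis and adjuvant along the other (10 × 7 matrix). Inoculum from a 0.5 McFarland saline suspension diluted 1:50 in MHB; 18 h at 37 °C, then plate read. MIC is the lowest concentration with no growth. FIC of each agent is its concentration in a no-growth well divided by its MIC alone; FIC index is the sum of both. FIC index ≤0.5 counts as synergy.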
# Pseudomonas aeruginosa [3] = test: Potentiation of minocycline-induced antibacterial activity against multidrug/extremely drug-resistant/colistin-resistant Pseudomonas aeruginosa isolate 91433 at 4 ug/ml after 18 hrs by checkerboard assay; assay type: functional; in short: as §2
# [4] = Ratio of cytotoxic concentration against human DU145 cells to synergistic concentration for Pseudomonas aeruginosa PAO1 in presence of minocycline
# Pseudomonas aeruginosa [5] = test: Potentiation of minocycline-induced antibacterial activity against multidrug/extremely drug-resistant/colistin-resistant Pseudomonas aeruginosa isolate 91433 assessed as fold reduction in minocycline MIC at 4 ug/ml after 18 hrs by checkerboard assay relative to control; assay type: functional; in short: as §1
# Pseudomonas aeruginosa [6] = test: Potentiation of minocycline-induced antibacterial activity against multidrug/extremely drug-resistant/colistin-susceptible Pseudomonas aeruginosa isolate P264-104354 assessed as fold reduction in minocycline MIC at 4 ug/ml after 18 hrs by checkerboard assay relative to control; assay type: functional; in short: as §1
# Pseudomonas aeruginosa [7] = test: Potentiation of minocycline-induced antibacterial activity against multidrug/extremely drug-resistant/colistin-susceptible Pseudomonas aeruginosa isolate P264-104354 at 4 ug/ml after 18 hrs by checkerboard assay; assay type: functional; in short: as §2
# Pseudomonas aeruginosa [8] = test: Antibacterial activity against multidrug/extremely drug-resistant/colistin-susceptible Pseudomonas aeruginosa isolate 101885 after 18 hrs by microtiter dilution assay; assay type: functional; conditions: isolate 101885, 18 h
# In short: (§3)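 Broth microdilution following CLSI guidelines. An overnight culture was adjusted to 0.5 McFarland in saline, then diluted 1:50 in Mueller-Hinton broth. This inoculum was added in equal volume to 2-fold serial dilutions of agent in MHB and incubated 18 h at 37 °C. MIC was the lowest concentration with no visible growth.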
# Pseudomonas aeruginosa [9] = test: Potentiation of colistin-induced antibacterial activity against Pseudomonas aeruginosa PAO1 at 4 ug/ml after 18 hrs by checkerboard assay; assay type: functional; in short: as §2
# Pseudomonas aeruginosa [10] = test: Antibacterial activity against multidrug/extremely drug-resistant/colistin-resistant Pseudomonas aeruginosa isolate 101243 after 18 hrs by microtiter dilution assay; assay type: functional; conditions: isolate 101243, 18 h; in short: as §3
# Acinetobacter baumannii [11] = test: Synergistic antibacterial activity against multidrug-resistant Acinetobacter baumannii AB030 after 18 hrs in presence of minocycline by checkerboard assay; assay type: functional; conditions: AB030, 18 h
# In short: (§4)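 Checkerboard in MHB with a 10 × 7 matrix: antibiotic serially diluted along one axis, adjuvant along the other. Inoculum was a 1:50 dilution of a 0.5 McFarland suspension, incubated 18 h at 37 °C and read on a plate reader. Each FIC is the concentration in a no-growth well divided by the MIC alone; FIC index is their sum, with ≤0.5 taken as synergy.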
# Pseudomonas aeruginosa [12] = test: Potentiation of minocycline-induced antibacterial activity against multidrug/extremely drug-resistant/colistin-susceptible Pseudomonas aeruginosa isolate 100036 assessed as fold reduction in minocycline MIC at 4 ug/ml after 18 hrs by checkerboard assay relative to control; assay type: functional; in short: as §1
# Pseudomonas aeruginosa [13] = test: Bactericidal activity against Pseudomonas aeruginosa PAO1 at 0.125 times antibacterial MIC after 6 hrs; assay type: functional
# Acinetobacter baumannii [14] = test: Synergistic antibacterial activity against multidrug-resistant Acinetobacter baumannii 110193 after 18 hrs in presence of rifampicin by checkerboard assay; assay type: functional; conditions: Acinetobacter baumannii, 110193, 18 h; in short: as §4
# Pseudomonas aeruginosa [15] = test: Synergistic antibacterial activity against Pseudomonas aeruginosa PAO1 after 18 hrs in presence of kanamycin A by checkerboard assay; assay type: functional; conditions: PAO1, 18 h
# In short: (§5)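 Checkerboard in MHB: antibiotic diluted along one axis and adjuvant along the other (10 × 7 matrix). Inoculum was a 1:50 dilution in MHB of a 0.5 McFarland saline suspension; incubated 18 h at 37 °C. Each FIC = concentration in the no-growth well divided by the MIC alone; FIC index = sum of both FICs. ≤0.5 synergy, 0.5–4 no interaction, ≥4 antagonism.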
# Pseudomonas aeruginosa [16] = test: Potentiation of rifampicin-induced antibacterial activity against multidrug/extremely drug-resistant/colistin-susceptible Pseudomonas aeruginosa isolate P262-101856 at 4 ug/ml after 18 hrs by checkerboard assay; assay type: functional
# In short: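 Checkerboard broth microdilution in MHB: antibiotic serially diluted along one axis, adjuvant along the other (10 × 7 matrix). Inoculum from 0.5 McFarland saline suspension diluted 1:50 in MHB; 18 h at 37 °C. MIC taken as lowest concentration with no growth. FIC per agent = combination MIC/MIC alone; FIC index = sum (≤0.5 synergy).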
# Pseudomonas aeruginosa [17] = test: Induction of outer membrane permeabilization in Pseudomonas aeruginosa PAO1 at 32 ug/ml after 30 mins by CFDASE staining based fluorescence assay; assay type: functional
# In short: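 Log-phase PAO1 washed in PBS, brought to OD600 0.5 and loaded with 100 µM CFDASE for 30 min at 37 °C, then washed. Cells were exposed to agent for 30 min at 37 °C and supernatant fluorescence read at 488/520 nm. Untreated cells were subtracted; 1% Triton X-100 served as positive control.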
# Pseudomonas aeruginosa [18] = test: Potentiation of minocycline-induced antibacterial activity against multidrug/extremely drug-resistant/colistin-susceptible Pseudomonas aeruginosa isolate P262-101856 infected in Galleria mellonella assessed as host survival at 75 mg/kg after 24 hrs relative to control; assay type: functional; conditions: isolate P262-101856, 24 h
# In short: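 Galleria mellonella larvae (about 250 mg, used within 7 days; 15 per group) were injected with 10 µL of XDR P. aeruginosa P262 at 1.0×10^3 CFU/mL. At 2 h they received a single 10 µL injection: monotherapy at 75 mg/kg, or combinations at 12.5+12.5 to 75+75 mg/kg. PBS vehicle served as control. Survival was scored over 24 h at 37 °C.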
# Pseudomonas aeruginosa [19] = test: Synergistic antibacterial activity against Pseudomonas aeruginosa PAO1 after 18 hrs in presence of vancomycin by checkerboard assay; assay type: functional; conditions: PAO1, 18 h; in short: as §5
# Pseudomonas aeruginosa [20] = test: Potentiation of rifampicin-induced antibacterial activity against Pseudomonas aeruginosa PAO750 harboring RND efflux pump/OpmH deletion mutant after 18 hrs by checkerboard assay; assay type: functional; in short: as §2
# [21] = system: Staphylococcus epidermidis; test: Antibacterial activity against methicillin-susceptible Staphylococcus epidermidis isolate CANWARD-2008 81388 after 18 hrs by microtiter dilution assay; assay type: functional; conditions: isolate CANWARD-2008 81388, 18 h; in short: as §3
# Acinetobacter baumannii [22] = test: Potentiation of minocycline-induced antibacterial activity against multidrug-resistant Acinetobacter baumannii AB027 at 4 ug/ml after 18 hrs by checkerboard assay; assay type: functional; in short: as §2
compound,measurement,setting,value
Cl.Cl.Cl.Cl.Cl.Cl.Cl.NCCCC[C@H](N)C(=O)N(CCCCCCCCCCCCO[C@@H]1[C@@H](O[C@H]2O[C@H](CO)[C@@H](O)[C@H](N)[C@H]2O)[C@H](N)C[C@H](N)[C@H]1O[C@H]1O[C@H](CN)[C@@H](O)C[C@H]1N)Cc1c2ccccc2c(Cl)c2ccccc12,fold change (FC),Pseudomonas aeruginosa [1],4
same,fractional inhibitory concentration index (FICI),Acinetobacter baumannii [2],0.63
same,fractional inhibitory concentration index (FICI),Pseudomonas aeruginosa [3],0.266
same,Ratio,[4],6
same,fold change (FC),Pseudomonas aeruginosa [5],128
same,fold change (FC),Pseudomonas aeruginosa [6],128
same,fractional inhibitory concentration index (FICI),Pseudomonas aeruginosa [7],0.079
same,MIC,Pseudomonas aeruginosa [8],16 µg/mL
same,fractional inhibitory concentration index (FICI),Pseudomonas aeruginosa [9],1.031
same,MIC,Pseudomonas aeruginosa [10],16 µg/mL
same,MIC,Acinetobacter baumannii [11],16 µg/mL
same,fold change (FC),Pseudomonas aeruginosa [12],32
same,Activity,Pseudomonas aeruginosa [13],inactive
same,MIC,Acinetobacter baumannii [14],1 µg/mL
same,MIC,Pseudomonas aeruginosa [15],0.5 µg/mL
same,fractional inhibitory concentration index (FICI),Pseudomonas aeruginosa [16],0.141
same,Activity,Pseudomonas aeruginosa [17],Active
same,survival at 75 mg/kg,Pseudomonas aeruginosa [18],77%
same,MIC,Pseudomonas aeruginosa [19],4 µg/mL
same,fractional inhibitory concentration index (FICI),Pseudomonas aeruginosa [20],0.156
same,MIC,[21],2 µg/mL
same,fractional inhibitory concentration index (FICI),Acinetobacter baumannii [22],0.258
